Measured values: ChEMBL document CHEMBL1165950, “Design and synthesis of new potent anticancer pyrazoles with high FLT3 kinase inhibitory selectivity” (Bioorg Med Chem, 2010)

Tests used:
Format in all cases: functional
[1] = system: A549; assay: Growth inhibition of human A549 cells after 48 hrs by sulforhodamine B assay; conditions: A549, 48 h
Method in brief: (§1)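 NCI five-dose SRB assay in RPMI 1640 with 5% FBS and 2 mM L-glutamine. Cells were preincubated 24 h, then exposed 48 h at 37 °C to five concentrations (10-fold or half-log serial dilutions from DMSO stocks). TCA fixation, SRB staining, and absorbance at 515 nm followed. IC50 was taken where [(Ti−Tz)/(C−Tz)]×100 = 50, with Tz as time-zero cell density.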

[2] = system: HL-60(TB); assay: Cytotoxicity against human HL-60(TB) cells assessed as cell growth at 10 uM after 48 hrs by sulforhodamine B assay; conditions: HL-60, 48 h, read-out: Activity
Method in brief: (§2)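 NCI 60-cell panel. Cells are grown in RPMI 1640 with 5% FBS and 2 mM L-glutamine, seeded at 5000–40,000 cells/well according to doubling time, and preincubated 24 h. Time-zero plates are TCA-fixed. Compound from DMSO stock is given at five 10-fold or 1/2-log concentrations for 48 h at 37 °C, 5% CO2. Suspension cells are fixed with 80% TCA (final 16%) and SRB-stained, with absorbance at 515 nm. Percent growth is derived from Tz, control and test readings.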

[3] = system: HL-60(TB); assay: Cytotoxicity against human HL-60(TB) cells assessed as cell growth at 0.001 uM after 48 hrs by sulforhodamine B assay; conditions: HL-60, 48 h, read-out: Activity; method in brief: as §2
[4] = system: NCI-H226; assay: Cytotoxicity against human NCI-H226 cells assessed as cell growth at 0.001 uM after 48 hrs by sulforhodamine B assay; conditions: NCI-H226, 48 h, read-out: Activity
[5] = system: HCT-116; assay: Growth inhibition of human HCT116 cells after 48 hrs by sulforhodamine B assay; conditions: HCT-116, 48 h; for CC50: read-out: LC50 (the source's name)
Method in brief: (§3)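 NCI 60-cell screen, five-dose mode. Cells grown in RPMI 1640 with 5% FBS and 2 mM L-glutamine and plated at 5000-40,000 cells/well according to doubling time. After 24 h preincubation, a Tz plate was TCA-fixed. Five concentrations (10-fold or 1/2 log dilutions) were applied for 48 h at 37 °C. SRB staining read at 515 nm. IC50 taken from [(Ti-Tz)/(C-Tz)]×100 = 50.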

[6] = system: NCI-H322M; assay: Cytotoxicity against human NCI-H322M cells assessed as cell growth at 10 uM; conditions: read-out: Activity
Method in brief: (§4)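 NCI-60 screen: cells grown in RPMI 1640 with 5% FBS and 2 mM L-glutamine, plated at 5000–40,000 cells/well according to doubling time, and preincubated 24 h at 37 °C, 5% CO2. The single 10 µM dose (DMSO stock) was added, then incubated 48 h. Cells were TCA-fixed and stained with 0.4% SRB, read at 515 nm, and growth % calculated against time-zero and control plates.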

[7] = system: OVCAR-5; assay: Cytotoxicity against human OVCAR5 cells assessed as cell growth at 0.001 uM after 48 hrs by sulforhodamine B assay; conditions: OVCAR-5, 48 h, read-out: Activity
[8] = system: SNB-75; assay: Cytotoxicity against human SNB75 cells assessed as cell growth at 10 uM after 48 hrs by sulforhodamine B assay; conditions: SNB-75, 48 h, read-out: Activity
[9] = system: SK-MEL-2; assay: Cytotoxicity against human SK-MEL-2 cells assessed as cell growth at 10 uM; conditions: read-out: Activity; method in brief: as §4
[10] = system: HT-29; assay: Growth inhibition of human HT-29 cells after 48 hrs by sulforhodamine B assay; conditions: HT-29, 48 h; for CC50: read-out: LC50 (the source's name); method in brief: as §3
[11] = system: TK-10; assay: Cytotoxicity against human TK10 cells assessed as cell growth at 10 uM after 48 hrs by sulforhodamine B assay; conditions: TK-10, 48 h, read-out: Activity
[12] = system: HOP-62; assay: Growth inhibition of human HOP62 cells after 48 hrs by sulforhodamine B assay; conditions: HOP-62, 48 h; method in brief: as §3
[13] = system: OVCAR-4; assay: Cytotoxicity against human OVCAR4 cells assessed as cell growth at 100 nM after 48 hrs by sulforhodamine B assay; conditions: OVCAR-4, 48 h, read-out: Activity
[14] = system: EKVX; assay: Cytotoxicity against human EKVX cells assessed as cell growth at 10 uM after 48 hrs by sulforhodamine B assay; conditions: read-out: Activity
[15] = system: NCI-H322M; assay: Cytotoxicity against human NCI-H322M cells assessed as cell growth at 0.01 uM after 48 hrs by sulforhodamine B assay; conditions: read-out: Activity
[16] = system: 786-0; assay: Growth inhibition of human 786-0 cells after 48 hrs by sulforhodamine B assay; conditions: 786-0, 48 h; for CC50: read-out: LC50 (the source's name); method in brief: as §1
[17] = system: EKVX; assay: Cytotoxicity against human EKVX cells assessed as cell growth at 0.01 uM after 48 hrs by sulforhodamine B assay; conditions: read-out: Activity
[18] = system: MDA-MB-468; assay: Cytotoxicity against human MDA-MB-468 cells assessed as cell growth at 1 uM after 48 hrs by sulforhodamine B assay; conditions: MDA-MB-468, 48 h, read-out: Activity
[19] = system: EKVX; assay: Cytotoxicity against human EKVX cells assessed as cell growth at 100 nM after 48 hrs by sulforhodamine B assay; conditions: read-out: Activity
[20] = system: MDA-MB-231; assay: Cytotoxicity against human MDA-MB-231 cells assessed as cell growth at 0.01 uM after 48 hrs by sulforhodamine B assay; conditions: MDA-MB-231, 48 h, read-out: Activity
[21] = system: U-251; assay: Cytotoxicity against human U251 cells assessed as cell growth at 0.01 uM after 48 hrs by sulforhodamine B assay; conditions: U-251, 48 h, read-out: Activity
[22] = system: OVCAR-8; assay: Cytotoxicity against human OVCAR8 cells assessed as cell growth at 10 uM after 48 hrs by sulforhodamine B assay; conditions: OVCAR-8, 48 h, read-out: Activity
[23] = system: SNB-19; assay: Cytotoxicity against human SNB19 cells assessed as cell growth at 0.01 uM after 48 hrs by sulforhodamine B assay; conditions: SNB-19, 48 h, read-out: Activity
[24] = system: SF-539; assay: Growth inhibition of human SF539 cells after 48 hrs by sulforhodamine B assay; conditions: SF-539, 48 h; for CC50: read-out: LC50 (the source's name); method in brief: as §3
[25] = system: CAKI-1; assay: Growth inhibition of human Caki1 cells after 48 hrs by sulforhodamine B assay; conditions: CAKI-1, 48 h; for CC50: read-out: LC50 (the source's name); method in brief: as §1
[26] = system: LOX IMVI; assay: Cytotoxicity against human LOXIMVI cells assessed as cell growth at 0.01 uM after 48 hrs by sulforhodamine B assay; conditions: read-out: Activity
[27] = system: K562; assay: Cytotoxicity against human K562 cells assessed as cell growth at 0.01 uM after 48 hrs by sulforhodamine B assay; conditions: K562, 48 h, read-out: Activity
[28] = system: MDA-MB-231; assay: Cytotoxicity against human MDA-MB-231 cells assessed as cell growth at 10 uM; conditions: read-out: Activity; method in brief: as §4
[29] = system: MDA-MB-231; assay: Cytotoxicity against human MDA-MB-231 cells assessed as cell growth at 0.001 uM after 48 hrs by sulforhodamine B assay; conditions: MDA-MB-231, 48 h, read-out: Activity

`Cc1cc(O)cc(-c2nn(CC#N)cc2-c2ccnc(-c3ccc(Oc4ccccc4)cc3)c2)c1` gave a GI50 [1] of 2 µM, an LC50 [1] of 24.7 µM and a TGI [1] of 5.07 µM. The growth at 10 µM [2] was -10%, the growth at 0.001 µM [3] was 96% and the growth at 0.001 µM [4] was 92%. The GI50 [5] was 1.56 µM, the TGI [5] was 2.9 µM and the CC50 [5] was 5.38 µM. It also gave a growth at 10 µM [6] of 80.7%, a growth at 0.001 µM [7] of 72% and a growth at 10 µM [8] of -98%. It also gave a growth at 10 µM [9] of 73.9%, a GI50 [10] of 1.83 µM and a TGI [10] of 3.84 µM. For the same compound, the CC50 [10] was 8.06 µM, the growth at 10 µM [11] was -89% and the GI50 [12] was 1.17 µM. It also gave an LC50 (50% lethal concentration) [12] of 52.3 µM, a TGI [12] of 24.7 µM and a growth at 0.1 µM [13] of 106%. It also gave a growth at 10 µM [14] of -41%, a growth at 0.01 µM [15] of 89% and a GI50 [16] of 2.14 µM. It also gave a TGI [16] of 5.38 µM, a CC50 [16] of 18.9 µM and a growth at 0.01 µM [17] of 94%. The growth at 1 µM [18] was -62%, the growth at 0.1 µM [19] was 77% and the growth at 0.01 µM [20] was 84%. It also gave a growth at 0.01 µM [21] of 92%, a growth at 10 µM [22] of -88% and a growth at 0.01 µM [23] of 100%. The GI50 [24] was 3.38 µM, the TGI [24] was 13.5 µM and the CC50 [24] was 44 µM. The GI50 [25] was 1.8 µM, the TGI [25] was 5.78 µM and the CC50 [25] was 41 µM. The growth at 0.01 µM [26] was 101%, the growth at 0.01 µM [27] was 44% and the growth at 10 µM [28] was 46.7%. The growth at 0.001 µM [29] was 96%.

`Cc1cc(O)cc(-c2nn(CC#N)cc2-c2ccnc(-c3ccc(N(C)C)cc3)c2)c1` showed a GI50 [1] of 4.18 µM, an LC50 [1] greater than 100 µM and a TGI [1] of 54.5 µM. For the same compound, the growth at 10 µM [2] was -16%, the growth at 0.001 µM [3] was 100% and the growth at 0.001 µM [4] was 100%. It also gave a GI50 [5] of 2.71 µM, a TGI [5] of 10.4 µM and a CC50 [5] of 41.9 µM. For the same compound, the growth at 10 µM [6] was 94.1%, the growth at 0.001 µM [7] was 96% and the growth at 10 µM [8] was -26%. It also gave a growth at 10 µM [9] of 43.2%, a GI50 [10] of 4.65 µM and a TGI [10] of 20.8 µM. The CC50 [10] was 93.9 µM, the growth at 10 µM [11] was -14% and the GI50 [12] was 2.82 µM. It also gave an LC50 (50% lethal concentration) [12] greater than 100 µM, a TGI [12] of 23.4 µM and a growth at 0.1 µM [13] of 101%. For the same compound, the growth at 10 µM [14] was -1%, the growth at 0.01 µM [15] was 92% and the GI50 [16] was 3.41 µM. The TGI [16] was 16.6 µM, the CC50 [16] was greater than 100 µM and the growth at 0.01 µM [17] was 86%. The growth at 1 µM [18] was -50%, the growth at 0.1 µM [19] was 81% and the growth at 0.01 µM [20] was 98%. The growth at 0.01 µM [21] was 94%, the growth at 10 µM [22] was -5% and the growth at 0.01 µM [23] was 95%. For the same compound, the GI50 [24] was 2.12 µM, the TGI [24] was 5.33 µM and the CC50 [24] was 27.3 µM. The GI50 [25] was 2.89 µM, the TGI [25] was 16.4 µM and the CC50 [25] was greater than 100 µM. It also gave a growth at 0.01 µM [26] of 104%, a growth at 0.01 µM [27] of 101% and a growth at 10 µM [28] of 40.8%. It also gave a growth at 0.001 µM [29] of 99%.

In the case of `COc1cc(C)cc(-c2nn(CC#N)cc2-c2ccnc(-c3ccc(N(C)C)cc3)c2)c1`, the GI50 [1] is reported as 0.583 µM, the LC50 [1] is reported as greater than 100 µM and the TGI [1] is reported as 483 µM. For the same compound, the growth at 10 µM [2] was -27%, the growth at 0.001 µM [3] was 97% and the growth at 0.001 µM [4] was 103%. It also gave a GI50 [5] of 0.353 µM, a TGI [5] of 1.64 µM and a CC50 [5] greater than 100 µM. The growth at 10 µM [6] was 41.1%, the growth at 0.001 µM [7] was 98% and the growth at 10 µM [8] was -8%. The growth at 10 µM [9] was 40.8%, the GI50 [10] was 0.481 µM and the TGI [10] was 2.88 µM. For the same compound, the CC50 [10] was 37.2 µM, the growth at 10 µM [11] was -3% and the GI50 [12] was 0.39 µM. The LC50 (50% lethal concentration) [12] was greater than 100 µM, the TGI [12] was 18.7 µM and the growth at 0.1 µM [13] was 33%. For the same compound, the growth at 10 µM [14] was 23%, the growth at 0.01 µM [15] was 108% and the GI50 [16] was 0.42 µM. The TGI [16] was 5.43 µM, the CC50 [16] was greater than 100 µM and the growth at 0.01 µM [17] was 89%. The growth at 1 µM [18] was -55%, the growth at 0.1 µM [19] was 43% and the growth at 0.01 µM [20] was 94%. It also gave a growth at 0.01 µM [21] of 105%, a growth at 10 µM [22] of -8% and a growth at 0.01 µM [23] of 97%. For the same compound, the GI50 [24] was 0.259 µM, the TGI [24] was 0.596 µM and the CC50 [24] was greater than 100 µM. The GI50 [25] was 0.345 µM, the TGI [25] was 18.2 µM and the CC50 [25] was greater than 100 µM. The growth at 0.01 µM [26] was 105%, the growth at 0.01 µM [27] was 61% and the growth at 10 µM [28] was -2.19%. The growth at 0.001 µM [29] was 97%.
